# From ChEMBL document CHEMBL1156948, “Statistical molecular design of a focused salicylidene acylhydrazide library and multivariate QSAR of inhibition of type III secretion in the Gram-negative bacterium Yersinia” (Bioorg Med Chem, 2010)
# The source made the active and inactive calls. How the calls were made is not given here.
# Test system: Yersinia pseudotuberculosis YPIII
# Experiment: Inhibition of T3S in Yersinia pseudotuberculosis YPIII expressing yopE-luxAB at 25 uM after 3 hrs by luciferase reporter gene assay
# Summary of the method: (§1)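 Strain YPIII pIB102 (yopE-luxAB) grown overnight at room temperature in BHI with 5 mM EGTA and 20 mM MgCl2 (calcium depletion), adjusted to OD600 0.088–0.095. Compound added from DMSO at 1.56–200 µM final (eight concentrations). Shaken 1 h at room temperature, then 2 h at 37 °C. Decanal added and light emission read immediately. Triplicates, repeated at least three times.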
row,SMILES,inhibition [%]
1,N#CCC(=O)N/N=C/c1cc(Br)ccc1O,55
2,CCN(CC)c1ccc(/C=N/NC(=O)c2cc(Cl)cc(Cl)c2)c(O)c1,34
3,CC(C)(C)c1ccc(O)c(/C=N/NC(=O)CC23CC4CC(CC(C4)C2)C3)c1,17
4,COc1cc([N+](=O)[O-])cc(/C=N/NC(=O)CC#N)c1O,27
5,COc1cc(Br)cc(/C=N/NC(=O)CCc2ccc(O)cc2)c1O,18
6,COc1ccc(C(=O)N/N=C/c2cc(F)cc(Cl)c2O)cc1OC,10
7,COc1ccc(/C=N/NC(=O)C(N)=O)c(O)c1,13
8,COc1cc(/C=N/NC(=O)COc2ccc([N+](=O)[O-])cc2)c(O)c(OC)c1,18
9,COc1ccc(Br)c(C(=O)N/N=C/c2ccc(Cl)cc2O)c1,31
10,COc1cccc(C(=O)N/N=C/c2cc(C(C)(C)C)cc(C(C)(C)C)c2O)c1,14

# Test system: Yersinia pseudotuberculosis YPIII
# Experiment: Inhibition of T3S in Yersinia pseudotuberculosis YPIII expressing yopE-luxAB at 1.56 uM after 3 hrs by luciferase reporter gene assay
# Summary of the method: as §1
row,SMILES,inhibition [%]
1,N#CCC(=O)N/N=C/c1cc(Br)ccc1O,0
2,CCN(CC)c1ccc(/C=N/NC(=O)c2cc(Cl)cc(Cl)c2)c(O)c1,-6
3,CC(C)(C)c1ccc(O)c(/C=N/NC(=O)CC23CC4CC(CC(C4)C2)C3)c1,-6
4,COc1cc([N+](=O)[O-])cc(/C=N/NC(=O)CC#N)c1O,-4
5,COc1cc(Br)cc(/C=N/NC(=O)CCc2ccc(O)cc2)c1O,-10
6,COc1ccc(C(=O)N/N=C/c2cc(F)cc(Cl)c2O)cc1OC,-10

# Test system: Yersinia pseudotuberculosis
# Experiment: Antibacterial activity against Yersinia pseudotuberculosis expressing pIB102 at 100 uM after 23 hrs by broth dilution assay
# Format: functional, organism-based
# Summary of the method: (§2)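 Wild-type pIB102 grown overnight in LB at room temperature, diluted to OD600 = 0.1 in LB with 2.5 mM CaCl2. Compound added from DMSO stock to final 50 and 100 µM. Incubated at 37 °C with absorbance at 595 nm read over 23 h.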
row,SMILES,Activity
1,N#CCC(=O)N/N=C/c1cc(Br)ccc1O,inactive
2,CCN(CC)c1ccc(/C=N/NC(=O)c2cc(Cl)cc(Cl)c2)c(O)c1,inactive
3,CC(C)(C)c1ccc(O)c(/C=N/NC(=O)CC23CC4CC(CC(C4)C2)C3)c1,inactive
4,COc1cc([N+](=O)[O-])cc(/C=N/NC(=O)CC#N)c1O,inactive
5,COc1cc(Br)cc(/C=N/NC(=O)CCc2ccc(O)cc2)c1O,inactive
6,COc1ccc(C(=O)N/N=C/c2cc(F)cc(Cl)c2O)cc1OC,inactive
7,COc1ccc(/C=N/NC(=O)C(N)=O)c(O)c1,inactive
8,COc1cc(/C=N/NC(=O)COc2ccc([N+](=O)[O-])cc2)c(O)c(OC)c1,inactive
9,COc1ccc(Br)c(C(=O)N/N=C/c2ccc(Cl)cc2O)c1,inactive
10,COc1cccc(C(=O)N/N=C/c2cc(C(C)(C)C)cc(C(C)(C)C)c2O)c1,inactive

# Test system: Yersinia pseudotuberculosis YPIII
# Experiment: Inhibition of T3S in Yersinia pseudotuberculosis YPIII expressing yopE-luxAB at 12.5 uM after 3 hrs by luciferase reporter gene assay
# Summary of the method: as §1
row,SMILES,inhibition [%]
1,N#CCC(=O)N/N=C/c1cc(Br)ccc1O,22
2,CCN(CC)c1ccc(/C=N/NC(=O)c2cc(Cl)cc(Cl)c2)c(O)c1,29
3,CC(C)(C)c1ccc(O)c(/C=N/NC(=O)CC23CC4CC(CC(C4)C2)C3)c1,13
4,COc1cc([N+](=O)[O-])cc(/C=N/NC(=O)CC#N)c1O,24
5,COc1cc(Br)cc(/C=N/NC(=O)CCc2ccc(O)cc2)c1O,11
6,COc1ccc(C(=O)N/N=C/c2cc(F)cc(Cl)c2O)cc1OC,0
7,COc1ccc(/C=N/NC(=O)C(N)=O)c(O)c1,8
8,COc1cc(/C=N/NC(=O)COc2ccc([N+](=O)[O-])cc2)c(O)c(OC)c1,14
9,COc1ccc(Br)c(C(=O)N/N=C/c2ccc(Cl)cc2O)c1,25
10,COc1cccc(C(=O)N/N=C/c2cc(C(C)(C)C)cc(C(C)(C)C)c2O)c1,13

# Test system: Yersinia pseudotuberculosis YPIII
# Experiment: Inhibition of T3S in Yersinia pseudotuberculosis YPIII expressing yopE-luxAB at 50 uM after 3 hrs by luciferase reporter gene assay
# Summary of the method: as §1
row,SMILES,inhibition [%]
1,N#CCC(=O)N/N=C/c1cc(Br)ccc1O,86
2,CCN(CC)c1ccc(/C=N/NC(=O)c2cc(Cl)cc(Cl)c2)c(O)c1,43
3,CC(C)(C)c1ccc(O)c(/C=N/NC(=O)CC23CC4CC(CC(C4)C2)C3)c1,10
4,COc1cc([N+](=O)[O-])cc(/C=N/NC(=O)CC#N)c1O,39
5,COc1cc(Br)cc(/C=N/NC(=O)CCc2ccc(O)cc2)c1O,23
6,COc1ccc(C(=O)N/N=C/c2cc(F)cc(Cl)c2O)cc1OC,38
7,COc1ccc(/C=N/NC(=O)C(N)=O)c(O)c1,73
8,COc1cc(/C=N/NC(=O)COc2ccc([N+](=O)[O-])cc2)c(O)c(OC)c1,16
9,COc1ccc(Br)c(C(=O)N/N=C/c2ccc(Cl)cc2O)c1,36
10,COc1cccc(C(=O)N/N=C/c2cc(C(C)(C)C)cc(C(C)(C)C)c2O)c1,23

# Test system: Yersinia pseudotuberculosis YPIII
# Experiment: Inhibition of T3S in Yersinia pseudotuberculosis YPIII expressing yopE-luxAB at 6.25 uM after 3 hrs by luciferase reporter gene assay
# Summary of the method: as §1
row,SMILES,inhibition [%]
1,N#CCC(=O)N/N=C/c1cc(Br)ccc1O,6
2,CCN(CC)c1ccc(/C=N/NC(=O)c2cc(Cl)cc(Cl)c2)c(O)c1,22
3,CC(C)(C)c1ccc(O)c(/C=N/NC(=O)CC23CC4CC(CC(C4)C2)C3)c1,10
4,COc1cc([N+](=O)[O-])cc(/C=N/NC(=O)CC#N)c1O,14
5,COc1cc(Br)cc(/C=N/NC(=O)CCc2ccc(O)cc2)c1O,9
6,COc1ccc(C(=O)N/N=C/c2cc(F)cc(Cl)c2O)cc1OC,6
7,COc1ccc(/C=N/NC(=O)C(N)=O)c(O)c1,4
8,COc1cc(/C=N/NC(=O)COc2ccc([N+](=O)[O-])cc2)c(O)c(OC)c1,13
9,COc1ccc(Br)c(C(=O)N/N=C/c2ccc(Cl)cc2O)c1,10
10,COc1cccc(C(=O)N/N=C/c2cc(C(C)(C)C)cc(C(C)(C)C)c2O)c1,7

# Test system: Yersinia pseudotuberculosis YPIII
# Experiment: Inhibition of T3S in Yersinia pseudotuberculosis YPIII expressing yopE-luxAB at 3.13 uM after 3 hrs by luciferase reporter gene assay
# Summary of the method: as §1
row,SMILES,inhibition [%]
1,N#CCC(=O)N/N=C/c1cc(Br)ccc1O,11
2,CCN(CC)c1ccc(/C=N/NC(=O)c2cc(Cl)cc(Cl)c2)c(O)c1,19
3,CC(C)(C)c1ccc(O)c(/C=N/NC(=O)CC23CC4CC(CC(C4)C2)C3)c1,3
4,COc1cc([N+](=O)[O-])cc(/C=N/NC(=O)CC#N)c1O,4
5,COc1cc(Br)cc(/C=N/NC(=O)CCc2ccc(O)cc2)c1O,3
6,COc1ccc(/C=N/NC(=O)C(N)=O)c(O)c1,-6
7,COc1cc(/C=N/NC(=O)COc2ccc([N+](=O)[O-])cc2)c(O)c(OC)c1,-1
8,COc1ccc(Br)c(C(=O)N/N=C/c2ccc(Cl)cc2O)c1,14
9,COc1cccc(C(=O)N/N=C/c2cc(C(C)(C)C)cc(C(C)(C)C)c2O)c1,4

# Test system: Escherichia coli
# Experiment: Antibacterial activity against Escherichia coli DH5[alpha] at 50 uM after 23 hrs by broth dilution assay
# Format: functional, organism-based
# Summary of the method: (§3)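 Overnight LB culture of E. coli DH5α grown at 37 °C, diluted to OD600 0.1 in LB with 2.5 mM CaCl2; compound added from DMSO stock to final 50 or 100 µM. Incubated at 37 °C with absorbance at 595 nm followed over 23 h.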
row,SMILES,Activity
1,N#CCC(=O)N/N=C/c1cc(Br)ccc1O,inactive
2,CCN(CC)c1ccc(/C=N/NC(=O)c2cc(Cl)cc(Cl)c2)c(O)c1,inactive
3,CC(C)(C)c1ccc(O)c(/C=N/NC(=O)CC23CC4CC(CC(C4)C2)C3)c1,inactive
4,COc1cc([N+](=O)[O-])cc(/C=N/NC(=O)CC#N)c1O,inactive
5,COc1cc(Br)cc(/C=N/NC(=O)CCc2ccc(O)cc2)c1O,inactive
6,COc1ccc(C(=O)N/N=C/c2cc(F)cc(Cl)c2O)cc1OC,inactive
7,COc1ccc(/C=N/NC(=O)C(N)=O)c(O)c1,inactive
8,COc1cc(/C=N/NC(=O)COc2ccc([N+](=O)[O-])cc2)c(O)c(OC)c1,inactive
9,COc1ccc(Br)c(C(=O)N/N=C/c2ccc(Cl)cc2O)c1,inactive
10,COc1cccc(C(=O)N/N=C/c2cc(C(C)(C)C)cc(C(C)(C)C)c2O)c1,inactive

# Test system: Escherichia coli
# Experiment: Antibacterial activity against Escherichia coli DH5[alpha] at 100 uM after 23 hrs by broth dilution assay
# Format: functional, organism-based
# Summary of the method: as §3
row,SMILES,Activity
1,N#CCC(=O)N/N=C/c1cc(Br)ccc1O,inactive
2,CCN(CC)c1ccc(/C=N/NC(=O)c2cc(Cl)cc(Cl)c2)c(O)c1,inactive
3,CC(C)(C)c1ccc(O)c(/C=N/NC(=O)CC23CC4CC(CC(C4)C2)C3)c1,inactive
4,COc1cc([N+](=O)[O-])cc(/C=N/NC(=O)CC#N)c1O,inactive
5,COc1cc(Br)cc(/C=N/NC(=O)CCc2ccc(O)cc2)c1O,inactive
6,COc1ccc(C(=O)N/N=C/c2cc(F)cc(Cl)c2O)cc1OC,inactive
7,COc1ccc(/C=N/NC(=O)C(N)=O)c(O)c1,inactive
8,COc1cc(/C=N/NC(=O)COc2ccc([N+](=O)[O-])cc2)c(O)c(OC)c1,inactive
9,COc1ccc(Br)c(C(=O)N/N=C/c2ccc(Cl)cc2O)c1,inactive
10,COc1cccc(C(=O)N/N=C/c2cc(C(C)(C)C)cc(C(C)(C)C)c2O)c1,inactive

# Test system: Yersinia pseudotuberculosis YPIII
# Experiment: Inhibition of T3S in Yersinia pseudotuberculosis YPIII expressing yopE-luxAB at 200 uM after 3 hrs by luciferase reporter gene assay
# Summary of the method: as §1
row,SMILES,inhibition [%]
1,N#CCC(=O)N/N=C/c1cc(Br)ccc1O,99
2,CCN(CC)c1ccc(/C=N/NC(=O)c2cc(Cl)cc(Cl)c2)c(O)c1,46
3,CC(C)(C)c1ccc(O)c(/C=N/NC(=O)CC23CC4CC(CC(C4)C2)C3)c1,-1
4,COc1cc([N+](=O)[O-])cc(/C=N/NC(=O)CC#N)c1O,43
5,COc1cc(Br)cc(/C=N/NC(=O)CCc2ccc(O)cc2)c1O,52
6,COc1ccc(C(=O)N/N=C/c2cc(F)cc(Cl)c2O)cc1OC,64
7,COc1ccc(/C=N/NC(=O)C(N)=O)c(O)c1,97
8,COc1cc(/C=N/NC(=O)COc2ccc([N+](=O)[O-])cc2)c(O)c(OC)c1,-2
9,COc1ccc(Br)c(C(=O)N/N=C/c2ccc(Cl)cc2O)c1,58
10,COc1cccc(C(=O)N/N=C/c2cc(C(C)(C)C)cc(C(C)(C)C)c2O)c1,11

# Test system: Yersinia pseudotuberculosis
# Experiment: Antibacterial activity against Yersinia pseudotuberculosis expressing pIB102 at 50 uM after 23 hrs by broth dilution assay
# Format: functional, organism-based
# Summary of the method: as §2
row,SMILES,Activity
1,N#CCC(=O)N/N=C/c1cc(Br)ccc1O,inactive
2,CCN(CC)c1ccc(/C=N/NC(=O)c2cc(Cl)cc(Cl)c2)c(O)c1,inactive
3,CC(C)(C)c1ccc(O)c(/C=N/NC(=O)CC23CC4CC(CC(C4)C2)C3)c1,inactive
4,COc1cc([N+](=O)[O-])cc(/C=N/NC(=O)CC#N)c1O,inactive
5,COc1cc(Br)cc(/C=N/NC(=O)CCc2ccc(O)cc2)c1O,inactive
6,COc1ccc(C(=O)N/N=C/c2cc(F)cc(Cl)c2O)cc1OC,inactive
7,COc1ccc(/C=N/NC(=O)C(N)=O)c(O)c1,inactive
8,COc1cc(/C=N/NC(=O)COc2ccc([N+](=O)[O-])cc2)c(O)c(OC)c1,inactive
9,COc1ccc(Br)c(C(=O)N/N=C/c2ccc(Cl)cc2O)c1,inactive
10,COc1cccc(C(=O)N/N=C/c2cc(C(C)(C)C)cc(C(C)(C)C)c2O)c1,inactive

# Test system: Yersinia pseudotuberculosis YPIII
# Experiment: Inhibition of T3S in Yersinia pseudotuberculosis YPIII expressing yopE-luxAB at 100 uM after 3 hrs by luciferase reporter gene assay
# Summary of the method: as §1
row,SMILES,inhibition [%]
1,N#CCC(=O)N/N=C/c1cc(Br)ccc1O,97
2,CCN(CC)c1ccc(/C=N/NC(=O)c2cc(Cl)cc(Cl)c2)c(O)c1,46
3,CC(C)(C)c1ccc(O)c(/C=N/NC(=O)CC23CC4CC(CC(C4)C2)C3)c1,17
4,COc1cc([N+](=O)[O-])cc(/C=N/NC(=O)CC#N)c1O,39
5,COc1cc(Br)cc(/C=N/NC(=O)CCc2ccc(O)cc2)c1O,36
6,COc1ccc(C(=O)N/N=C/c2cc(F)cc(Cl)c2O)cc1OC,56
7,COc1ccc(/C=N/NC(=O)C(N)=O)c(O)c1,94
8,COc1cc(/C=N/NC(=O)COc2ccc([N+](=O)[O-])cc2)c(O)c(OC)c1,14
9,COc1ccc(Br)c(C(=O)N/N=C/c2ccc(Cl)cc2O)c1,49
10,COc1cccc(C(=O)N/N=C/c2cc(C(C)(C)C)cc(C(C)(C)C)c2O)c1,21
